Experimental data from paper PMC3729352 (Pharmacological research : the official journal of the …, 2011).

Assays:
mouse Abcg2 = target: T1, mouse Abcg2 (Mus musculus, UniProt Q7TMS5); test: Transepithelial transport across MDCKII monolayers over-expressing mouse Abcg2; format: in vitro ADME
T1 sequence (Q7TMS5 1-657): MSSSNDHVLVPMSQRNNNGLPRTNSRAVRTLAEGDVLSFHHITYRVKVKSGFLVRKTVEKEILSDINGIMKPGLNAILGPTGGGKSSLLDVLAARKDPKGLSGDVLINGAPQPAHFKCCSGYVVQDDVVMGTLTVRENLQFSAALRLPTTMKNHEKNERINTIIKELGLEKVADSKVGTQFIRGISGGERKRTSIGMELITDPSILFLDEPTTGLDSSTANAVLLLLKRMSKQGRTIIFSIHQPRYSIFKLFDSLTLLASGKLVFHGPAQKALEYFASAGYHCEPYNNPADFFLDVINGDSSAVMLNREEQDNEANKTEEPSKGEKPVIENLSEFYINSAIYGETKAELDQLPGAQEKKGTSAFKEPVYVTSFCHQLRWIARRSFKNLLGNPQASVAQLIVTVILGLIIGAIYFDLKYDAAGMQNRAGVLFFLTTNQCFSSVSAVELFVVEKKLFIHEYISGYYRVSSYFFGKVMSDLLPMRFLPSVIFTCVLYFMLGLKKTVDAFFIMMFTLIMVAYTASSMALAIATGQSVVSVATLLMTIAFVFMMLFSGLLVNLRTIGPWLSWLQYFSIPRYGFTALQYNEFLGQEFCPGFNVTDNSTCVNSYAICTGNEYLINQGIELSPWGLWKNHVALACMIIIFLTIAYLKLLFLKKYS

ABCG2 = target: T2, ABCG2 (Mus musculus, UniProt Q7TMS5); format: in vivo; conditions: Ko143 0, 1, 3 and 10 mg-kg^−1 i.p., 20 min prior to URB937 25 mg-kg^−1 s.c., ex vivo 1 h after URB937
T2 sequence (Q7TMS5 1-657): T1 sequence (Q7TMS5 1-657)

[1] = Transepithelial transport across MDCKII parental monolayers; format: in vitro ADME, canine; conditions: dog, MDCK
[2] = Plasma and tissue levels of URB937 in wild-type and Abcg2-/- mice; format: in vivo, mouse; conditions: 25 mg-kg^−1 s.c., mean ± SEM; for Level of URB937 in brain / Level of URB937 in kidney / Level of URB937 in liver / Level of URB937 in spinal cord: 1 h; for concentration at 1 h: mouse, plasma, sc, 25 mg-kg^−1, Level of URB937 in plasma
Method in brief: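 Dosing: test compound 25 mg-kg−1 s.c. in saline/PEG400/Tween-80 (18:1:1) to Abcg2−/− (n = 4) and wild-type littermates (n = 5); killed at 1 h. Plasma obtained by cardiac puncture and spun 2000 × g. Tissue homogenates and plasma extracted with methanol/chloroform (1:2) containing internal standard. Analysis by ESI-LC/MS on a C18 column with a methanol/water gradient (0.25% acetic acid, 5 mM ammonium acetate) at m/z 377; mean ± SEM.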

FAAH [3] = target: T3, FAAH (Mus musculus, UniProt O08914); conditions: cited from earlier work
T3 sequence (O08914 1-579): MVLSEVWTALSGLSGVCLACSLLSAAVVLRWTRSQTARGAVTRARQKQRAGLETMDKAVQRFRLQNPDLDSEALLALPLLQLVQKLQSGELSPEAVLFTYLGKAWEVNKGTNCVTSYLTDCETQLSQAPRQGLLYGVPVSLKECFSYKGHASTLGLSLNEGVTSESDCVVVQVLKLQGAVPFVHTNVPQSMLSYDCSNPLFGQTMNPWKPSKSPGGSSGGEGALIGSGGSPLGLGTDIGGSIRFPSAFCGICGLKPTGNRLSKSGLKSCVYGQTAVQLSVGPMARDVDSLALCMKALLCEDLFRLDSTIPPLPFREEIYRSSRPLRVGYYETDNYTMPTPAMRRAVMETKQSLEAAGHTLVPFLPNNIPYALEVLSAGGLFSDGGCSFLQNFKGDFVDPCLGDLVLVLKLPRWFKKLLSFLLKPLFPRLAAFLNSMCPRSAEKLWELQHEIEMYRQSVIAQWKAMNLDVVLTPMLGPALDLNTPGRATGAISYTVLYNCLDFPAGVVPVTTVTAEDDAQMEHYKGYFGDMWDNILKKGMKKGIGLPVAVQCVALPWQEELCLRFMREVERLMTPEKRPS

human ABCG2 = target: T4, human ABCG2 (Homo sapiens, UniProt Q9UNQ0)
T4 sequence (Q9UNQ0 1-655): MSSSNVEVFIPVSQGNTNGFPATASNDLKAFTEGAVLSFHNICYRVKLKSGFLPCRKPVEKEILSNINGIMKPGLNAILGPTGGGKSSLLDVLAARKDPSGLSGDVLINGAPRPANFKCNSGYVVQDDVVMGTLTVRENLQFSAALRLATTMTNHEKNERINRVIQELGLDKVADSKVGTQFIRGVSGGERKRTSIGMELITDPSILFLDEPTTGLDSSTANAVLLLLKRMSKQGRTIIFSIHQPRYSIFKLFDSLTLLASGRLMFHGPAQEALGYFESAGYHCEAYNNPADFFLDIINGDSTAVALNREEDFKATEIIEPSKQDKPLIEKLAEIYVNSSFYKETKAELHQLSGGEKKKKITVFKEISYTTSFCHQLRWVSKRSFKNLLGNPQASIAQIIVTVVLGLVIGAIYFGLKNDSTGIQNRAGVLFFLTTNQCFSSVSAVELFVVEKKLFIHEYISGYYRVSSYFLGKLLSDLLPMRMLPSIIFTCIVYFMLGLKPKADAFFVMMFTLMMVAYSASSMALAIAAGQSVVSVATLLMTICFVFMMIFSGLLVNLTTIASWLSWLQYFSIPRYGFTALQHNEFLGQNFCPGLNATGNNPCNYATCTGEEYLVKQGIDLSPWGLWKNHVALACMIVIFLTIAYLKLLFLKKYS

FAAH [4] = target: T3, FAAH; test: Ex vivo FAAH activity in tissues of wild-type and Abcg2-/- mice after URB937; conditions: URB937 25 mg-kg^−1 s.c., 1 h
Method in brief: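 Male Abcg2−/− mice (n = 4) and wild-type FVB littermates (n = 5), 9–13 weeks, given test compound at 25 mg-kg−1 s.c. in saline/PEG400/Tween-80 (18:1:1). Killed 1 h later; tissues homogenized in 50 mM Tris-HCl pH 7.5 with 0.32 M sucrose. FAAH assay: 37°C, 30 min, 0.05% BSA, 50 µg protein (100 µg liver), 10 µM anandamide plus [3H]-anandamide. Read-out: aqueous-phase scintillation counting; mean ± SEM.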

COc1ccc2c3c([nH]c2c1)[C@H](CC(C)C)N1C(=O)[C@H](CCC(=O)OC(C)(C)C)NC(=O)[C@@H]1C3 [Ko143, reference compound]
inhibition of Abcg2-mediated transport of URB937 (mouse Abcg2; Ko143 1 µM, URB937 5 µM, MDCKII-Abcg2): completely inhibited | brain FAAH activity (ABCG2): dose-dependent decrease

NC(=O)c1cccc(-c2cc(OC(=O)NC3CCCCC3)ccc2O)c1 [URB937, cyclohexylcarbamic acid 3'-carbamoyl-6-hydroxybiphenyl-3-yl ester]
efflux ratio at 4 h, 5 µM [1]: 1.5 | Level of URB937 in brain ([2]; Abcg2^−/− mice): 1.15 ± 0.04 pmol/mg | Level of URB937 in kidney ([2]; Abcg2^−/− mice): 34.97 ± 0.35 pmol/mg | Level of URB937 in liver ([2]; Abcg2^−/− mice): 7.75 ± 2.3 pmol/mg | Level of URB937 in spinal cord ([2]; Abcg2^−/− mice): 0.80 ± 0.10 pmol/mg | concentration at 1 h ([2]; Abcg2^−/− mice): 6.95 ± 0.9 µM | concentration at 1 h ([2]; wild-type mice): 8.34 ± 1.7 µM | Level of URB937 in brain ([2]; wild-type mice): 0.46 ± 0.12 pmol/mg | Level of URB937 in kidney ([2]; wild-type mice): 33.88 ± 3.3 pmol/mg | Level of URB937 in liver ([2]; wild-type mice): 7.51 ± 3.1 pmol/mg | Level of URB937 in spinal cord ([2]; wild-type mice): 0.29 ± 0.04 pmol/mg | potency at inhibiting FAAH activity in mouse liver relative to mouse brain (FAAH [3]; mouse liver vs mouse brain): 400 times | half-maximal effective dose (ID50), liver FAAH activity (FAAH [3]; systemic administration in mice, liver): 0.1 mg/kg | FAAH activity in forebrain, hypothalamus and spinal cord (FAAH [3]; systemic administration in mice): fails to alter | increase of relative transport ratio by over-expression vs parental cells (human ABCG2): ~10 folds | efflux ratio at 4 h, 5 µM (mouse Abcg2; mouse): 13.6 | increase of relative transport ratio by over-expression vs parental cells (mouse Abcg2; mouse Abcg2 over-expression): ~10 folds | reduction in FAAH activity in brain and spinal cord (FAAH [4]; Abcg2^−/− mice compared to wild-type): 80% | FAAH activity in liver and kidney tissue (FAAH [4]; wild-type and Abcg2^−/− mice): nearly abolished | inhibition of FAAH activity in CNS (FAAH [4]; wild-type mice): almost no inhibition
